What was measured:
Rattus norvegicus [1] = assay: Antinociceptive activity in Wistar rat chronic constriction injury model assessed as reversal of cold allodynia at 100 mg/kg, ip after 120 mins (reference value: 5.4 +/- 1.9%); format: functional; conditions: route intraperitoneal
Mus musculus [2] = assay: Antinociceptive activity in Swiss albino mouse assessed as inhibition of formalin-induced flinching at 100 mg/kg administered 30 mins prior to test measured for 10 to 30 mins relative to control; format: functional
Rattus norvegicus [3] = assay: Antinociceptive activity in Wistar rat partial sciatic nerve ligation model assessed as reversal of cold allodynia at 100 mg/kg, ip after 120 mins (reference value: 1.5 +/- 0.5%); format: functional; conditions: route intraperitoneal
Rattus norvegicus [4] = assay: Antinociceptive activity in ip dosed Wistar rat partial sciatic nerve ligation model assessed as reversal of spontaneous pain response after 30 mins; format: functional; conditions: 0.5 h
In short: (§1)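 Wistar rats (200–250 g) with nerve injury, compounds i.p. in 30% v/v PEG 400; dose–response curves in each sensory test (spontaneous pain and cold allodynia as paw withdrawal duration; tactile allodynia and hyperalgesia as withdrawal threshold). ED50 linearly interpolated between doses just above and below 50% response; time of peak effect recorded.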

Rattus norvegicus [5] = assay: Antinociceptive activity in Wistar rat chronic constriction injury model assessed as reversal of mechanical allodynia at 100 mg/kg, ip after 30 mins (reference value: 4.7 +/- 2.1%); format: functional; conditions: route intraperitoneal
Rattus norvegicus [6] = assay: Antinociceptive activity in Wistar rat partial sciatic nerve ligation model assessed as reversal of mechanical allodynia at 100 mg/kg, ip after 30 mins (reference value: 2.9 +/- 0.3%); format: functional; conditions: route intraperitoneal
Rattus norvegicus [7] = assay: Antinociceptive activity in Wistar rat chronic constriction injury model assessed as reversal of spontaneous pain response at 100 mg/kg, ip after 30 mins (reference value: 8.9 +/- 4.6%); format: functional; conditions: route intraperitoneal
Rattus norvegicus [8] = organism: Rattus norvegicus; assay: Neuroprotective activity in Wistar rat chronic constriction injury model assessed as inhibition of nitric oxide production in sciatic nerve after 2 hrs by Griess method relative to control; format: functional
In short: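 Wistar rats of either sex (200-250 g) with chronic constriction of the left sciatic nerve. On day 9 post-injury, compound given i.p. in 30% v/v PEG 400; tissue taken 2 h after dosing. Nitrate reduced to nitrite, nitrite measured colorimetrically with Griess reagent against a standard curve. Results expressed as percentage of vehicle-treated control; n = 4.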

Rattus norvegicus [9] = assay: Antinociceptive activity in Wistar rat chronic constriction injury model assessed as reversal of mechanical allodynia at 100 mg/kg, ip after 60 mins (reference value: 4.9 +/- 1.0%); format: functional; conditions: route intraperitoneal
[10] = test system: Radical scavenging activity; assay: Antioxidant activity assessed as DPPH radical scavenging activity after 20 mins […]; format: functional
In short: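 Compounds mixed with methanolic DPPH (final 300 µM) in microplate; after 20 min absorbance at 517 nm read; methanolic DPPH as control. % scavenging = (A DPPH − A DPPH+compound)/A DPPH × 100; dose–response curve used for IC50.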

Mus musculus [11] = assay: Antinociceptive activity in Swiss albino mouse assessed as inhibition of acetic acid-induced writhing at 100 mg/kg administered 30 mins prior to acetic acid-challenge measured for 30 mins relative to control; format: functional
In short: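 Swiss albino mice (20–25 g, either sex); writhing induced by i.p. 0.1 mL of 2.0% v/v acetic acid given half an hour after test compound dosing.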

Rattus norvegicus [12] = assay: Antinociceptive activity in Wistar rat chronic constriction injury model assessed as reversal of tactile allodynia at 100 mg/kg, ip after 60 mins (reference value: 1.3 +/- 0.3%); format: functional; conditions: route intraperitoneal
Mus musculus [13] = assay: Antiinflammatory activity in Swiss albino mouse assessed as inhibition of LPS-induced TNFalpha production at 100 mg/kg, ip administered 30 mins prior to LPS-challenge measured after 90 mins by ELISA relative to control; format: functional; conditions: route intraperitoneal
In short: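 Swiss albino mice (20–25 g, either sex) dosed i.p. with 100 mg/kg in 10 mL/kg; LPS 1.0 mg/kg in sterile PBS i.p. given 30 min later. Blood taken 90 min after LPS, plasma TNF measured by ELISA, expressed as % inhibition versus vehicle-treated control; n = 4, one-way ANOVA with Dunnett's test.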

Cannabinoid receptor 1 = Cannabinoid receptor 1 (Rattus norvegicus, UniProt P20272); assay: Displacement of [3H]CP55940 from CB1 receptor in rat brain homogenate after 90 mins; format: tissue-based
Chain of Cannabinoid receptor 1 (P20272 whole entry): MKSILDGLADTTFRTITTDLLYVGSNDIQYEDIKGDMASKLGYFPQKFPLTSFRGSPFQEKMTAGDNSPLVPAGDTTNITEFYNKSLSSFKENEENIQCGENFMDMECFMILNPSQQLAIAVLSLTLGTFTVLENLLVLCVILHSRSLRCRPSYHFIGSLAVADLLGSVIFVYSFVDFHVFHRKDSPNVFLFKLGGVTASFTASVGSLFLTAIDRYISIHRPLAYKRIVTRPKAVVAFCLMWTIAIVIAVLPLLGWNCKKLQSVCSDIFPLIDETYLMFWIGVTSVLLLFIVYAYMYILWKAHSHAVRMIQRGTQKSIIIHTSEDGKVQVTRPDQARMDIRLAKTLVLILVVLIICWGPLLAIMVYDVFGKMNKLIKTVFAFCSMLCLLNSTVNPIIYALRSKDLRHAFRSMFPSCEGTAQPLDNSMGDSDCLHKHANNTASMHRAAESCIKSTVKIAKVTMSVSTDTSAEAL
In short: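 Rat brain (CB1) or spleen (CB2) membranes, homogenized in tris/NaCl/MgCl2 pH 7.4, competed against 0.5 nM [3H]CP55940 in 50 mM Tris-HCl, 2 mM EDTA, 5 mM MgCl2, 0.2 mg/mL BSA, pH 7.4; 90 min incubation. Nonspecific binding with 1 µM WIN (CB1) or 1 µM SR144528 (CB2); triplicates averaged.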

Rattus norvegicus [14] = assay: Antinociceptive activity in Wistar rat chronic constriction injury model assessed as reversal of spontaneous pain response at 100 mg/kg, ip after 60 mins (reference value: 4.6 +/- 0.6%); format: functional; conditions: route intraperitoneal
Rattus norvegicus [15] = assay: Antinociceptive activity in Wistar rat partial sciatic nerve ligation model assessed as reversal of mechanical allodynia at 100 mg/kg, ip after 120 mins (reference value: 2.9 +/- 0.3%); format: functional; conditions: route intraperitoneal
Rattus norvegicus [16] = assay: Antinociceptive activity in Wistar rat chronic constriction injury model assessed as reversal of spontaneous pain response at 100 mg/kg, ip after 120 mins (reference value: 4.5 +/- 0.2%); format: functional; conditions: route intraperitoneal
Rattus norvegicus [17] = assay: Antinociceptive activity in Wistar rat partial sciatic nerve ligation model assessed as reversal of spontaneous pain response at 100 mg/kg, ip after 60 mins (reference value: 2.9 +/- 0.3%); format: functional; conditions: route intraperitoneal
Rattus norvegicus [18] = assay: Antinociceptive activity in Wistar rat chronic constriction injury model assessed as reversal of mechanical allodynia at 100 mg/kg, ip after 120 mins (reference value: 5.3 +/- 0.5%); format: functional; conditions: route intraperitoneal
Rattus norvegicus [19] = assay: Antinociceptive activity in Wistar rat chronic constriction injury model assessed as reversal of tactile allodynia at 100 mg/kg, ip after 120 mins (reference value: 4.1 +/- 2.1%); format: functional; conditions: route intraperitoneal
Rattus norvegicus [20] = assay: Antinociceptive activity in ip dosed Wistar rat partial sciatic nerve ligation model assessed as reversal of mechanical allodynia after 30 mins; format: functional; conditions: 0.5 h; in short: as §1
Rattus norvegicus [21] = assay: Antinociceptive activity in Wistar rat chronic constriction injury model assessed as reversal of cold allodynia at 100 mg/kg, ip after 30 mins (reference value: 0.6 +/- 2.7%); format: functional; conditions: route intraperitoneal
Mus musculus [22] = assay: Neurotoxicity in Swiss albino mouse assessed as minimal motor impairment at 300 mg/kg after 4 hrs by rotarod test; format: toxicity, organism-based; design: dose 300 mg/kg; conditions: in vivo
In short: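 Swiss albino mice of either sex, 20-25 g, dosed at 30, 100 and 300 mg/kg, three per group. Minimal motor impairment scored by rotarod at 0.5 and 4.0 h after dosing. Reported value is the lowest dose giving impairment in half or more of the mice.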

Rattus norvegicus [23] = assay: Antinociceptive activity in Wistar rat partial sciatic nerve ligation model assessed as reversal of cold allodynia at 100 mg/kg, ip after 30 mins (reference value: 4.1 +/- 1.0%); format: functional; conditions: route intraperitoneal
Rattus norvegicus [24] = assay: Antinociceptive activity in Wistar rat partial sciatic nerve ligation model assessed as reversal of spontaneous pain response at 100 mg/kg, ip after 30 mins (reference value: 3.2 +/- 0.3%); format: functional; conditions: route intraperitoneal

SMILES	Activity (Rattus norvegicus [1]) [%]	inhibition in vivo at 100 mg/kg (Mus musculus [2]) [%]	Activity (Rattus norvegicus [3]) [%]	ED50 (Rattus norvegicus [4]) [mg/kg]	Activity (Rattus norvegicus [5]) [%]	Activity (Rattus norvegicus [6]) [%]	Activity (Rattus norvegicus [7]) [%]	inhibition (INH) (Rattus norvegicus [8]) [%]	Activity (Rattus norvegicus [9]) [%]	IC50 [10] [µM]	inhibition in vivo at 100 mg/kg (Mus musculus [11]) [%]	Activity (Rattus norvegicus [12]) [%]	inhibition in vivo at 100 mg/kg (Mus musculus [13]) [%]	IC50 (Cannabinoid receptor 1) [µM]	Activity (Rattus norvegicus [14]) [%]	Activity (Rattus norvegicus [15]) [%]	Activity (Rattus norvegicus [16]) [%]	Activity (Rattus norvegicus [17]) [%]	Activity (Rattus norvegicus [18]) [%]	Activity (Rattus norvegicus [19]) [%]	also measured
CCN1CCc2c(c(C(C)(C)C)nn2C(=O)Nc2ccc(Br)cc2)C1	56.9	72.1	48.2	29	81.9	59.8	90.6	47.8	66	81	72.8	58.2	86.4	0.0496	85.9	41.1	83.2	55.7	65.3	50.5	ED50 (Rattus norvegicus [20]): 29 mg/kg; Activity (Rattus norvegicus [21]): 73%; Activity (Mus musculus [22]): Non-toxic; Activity (Rattus norvegicus [23]): 55.4%; Activity (Rattus norvegicus [24]): 90.4%
CCN1CCc2c(c(C(C)(C)C)nn2C(=O)Nc2c(C)cccc2C)C1	18.8	68	10.4	8.1	69.4	95.5	95	68.7	84.4	102	73.7	54.5	77.6	> 1	90.7	50	88.5	78.3	78.9	69.7	ED50 (Rattus norvegicus [20]): 23.6 mg/kg; Activity (Rattus norvegicus [21]): 61.4%; Activity (Mus musculus [22]): Non-toxic; Activity (Rattus norvegicus [23]): 58.3%; Activity (Rattus norvegicus [24]): 93.9%
CCN1CCc2c(c(C(C)(C)C)nn2C(=O)Nc2ccc(C)cc2C)C1	40.4	59.9	38.2	7.4	93.8	62.3	85.4	65.4	80	134	71.1	54.5	58.9	> 1	90.9	46.3	89.5	67.3	67.5	58	ED50 (Rattus norvegicus [20]): 31.8 mg/kg; Activity (Rattus norvegicus [21]): 53.9%; Activity (Mus musculus [22]): Non-toxic; Activity (Rattus norvegicus [23]): 62.1%; Activity (Rattus norvegicus [24]): 89.9%
